Screening data deposited in PubChem by several laboratories.
A selection: hits, their analogues and other compounds. The true share with any hit is near 4.1%.
ATG4B inh = blocks human ATG4B protease cleavage of LC3 substrate. AID 504462. ATG4B cleavage of LC3-PLA2, NBD-HPC fluorescence, 1 h. Q9Y4P1. inhibition, % at 8.33 µM. actives 0.51% (n = 340,000); in the data active means inhibition above about 40%
SMARCA2 act = increases SMARCA2 function in MMTV reporter cells | MG213 cells, MMTV-luciferase reporter, dexamethasone, overnight | activation, % at 9.1 µM | actives 1% (n = 370,000); in the data active means activation above about 7.8%;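 further: 0% = vehicle wells and 100% = reference activator wells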
MPTP inh = blocks calcium-induced mitochondrial swelling; isolated mouse mitochondria, Ca2+ swelling absorbance, 30 min; inhibition, % at 10 µM; actives 1.4% (n = 360,000);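 active means inhibition of 50% or more, scaled per plate between neutral and stimulator controls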;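 further: 0% = DMSO wells given calcium and 100% = 1 mM EGTA wells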
MC4R barr agon = agonists of human melanocortin 4 receptor (MC4R) beta-arrestin; P32245; U2OS MC4R beta-arrestin complementation, luminescence; percent of melanotan II response, DMSO zero; activation, % at 8.9 µM; actives 0.98% (n = 360,000);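 active means activation above a per-plate cutoff, the mean activation of sample wells on that plate plus 3 SD, cut at about 8% in these data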
Target sequence (P32245 whole entry, looked up): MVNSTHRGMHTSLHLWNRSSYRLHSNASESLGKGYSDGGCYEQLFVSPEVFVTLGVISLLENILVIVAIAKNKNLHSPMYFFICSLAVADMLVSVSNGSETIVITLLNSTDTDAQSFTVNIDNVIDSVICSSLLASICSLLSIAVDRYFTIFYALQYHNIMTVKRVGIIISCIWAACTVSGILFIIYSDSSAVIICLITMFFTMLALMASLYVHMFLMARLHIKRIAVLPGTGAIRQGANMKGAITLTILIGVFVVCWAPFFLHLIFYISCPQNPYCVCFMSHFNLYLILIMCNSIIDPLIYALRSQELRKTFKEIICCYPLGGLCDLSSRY
MC4R antag cAMP = blocks human MC4R cAMP signaling | P32245 | MC4R-expressing cells, MTII-stimulated cAMP, LANCE TR-FRET | inhibition, % at 6.5 µM | actives 0.48% (n = 360,000);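 active means inhibition above its plate's cutoff, the mean of tested wells on that plate plus 3 SD, cut at about 29% in these data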;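 further: 0% = Melanotan II alone and 100% = Melanotan II plus saturating MCL0020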
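Material: U2OS-MC4R stable cell line | Reagent: Melanotan II challenge after compound preincubation | Doses: One concentration, 6.5 µM nominal | Incubation: 30-min compound preincubation, 1-h Melanotan II challenge, 1-h detection, room temperature | Signal: TR-FRET cAMP assay | Replicates: One well per compound, no replicates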
Rh123 counter = membrane potential counter-screen of mitochondrial pore inhibitors; isolated mitochondria, Rhodamine 123 fluorescence; shares compounds with MPTP inh; inhibition, % at 10 µM; actives 78% (n = 5,000); in the data active means inhibition above about 22%;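 further: 0% = DMSO vehicle and 100% = positive control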
Active calls of the source: *; . = no result given.

SMILES	ATG4B inh	SMARCA2 act	MPTP inh	MC4R barr agon	MC4R antag cAMP	Rh123 counter
Cc1nc2ccc(S(=O)(=O)NCC(=O)NCc3cccs3)cc2s1	.	-7	.	.	.	.
Cc1ccc(OCCCCNC2CCCC(C)C2C)c(C)c1 (centres undefined)	0	-4	60*	3	-3	-1
CC1CCN(CCNC(=O)c2ccc3c(=O)n(Cc4ccc(Cl)cc4)c(=S)[nH]c3c2)CC1	-3	.	90*	9.9*	13	-18
CC(CNC(=O)c1cc(COc2ccc3ncccc3c2)on1)c1ccccc1 (centres undefined)	3	-4	99*	-3	-2	102*
Oc1cc2ccccc2cc1-c1n[nH]c(=S)o1	-9	0	96*	-3	0	71*
COC(=O)[C@]12C[C@H](CC(=O)NCc3cccc4ccccc34)C(=O)N(Cc3ccco3)C1=C[C@H](C(C)(C)C)O[C@@H]2C	.	-4	.	.	.	.
CN(Cc1ccc(OC(F)F)cc1)C(=O)c1cccc(S(=O)(=O)N2CCN(Cc3ccccc3)CC2)c1	-13	-8	58*	0	6	99*
CCN1CCN(c2cc(C)c3cc(NC(=S)N4CCOCC4)ccc3n2)CC1	5	3	2	0	1	.
Cc1noc(NS(=O)(=O)c2ccc(N/C=C\C(=O)c3ccncc3)cc2)c1C	3	4	0	-2	2	.
Cn1cc(CNCc2ccc(OC(F)(F)F)cc2)c(-c2ccc3c(c2)OCCO3)n1	-14	-7	102*	4	-7	96*
COc1ccc(-c2ccc(C(=O)Nc3cccc(Oc4ccccc4)c3)c3occc23)c(C)c1	.	0	0	-1	2	.
COC(=O)C1CN(CCc2ccccc2)CCS(=O)(=O)N1Cc1ccc(C(F)(F)F)cc1 (centres undefined)	.	-3	.	.	.	.
CCCCCCC[C@@H](C/C=C/CCC(=O)N(C)C/C(=C/Cl)C/C(=C\C(=O)N1CC(OC)=CC1=O)OC)OC	3	7	79*	-2	24	19
O=C(CCN1C(=O)/C(=C/c2cccc(Br)c2)SC1=S)NNC(=O)c1cccnc1	8	.	4	-1	2	.
CCc1ccc(C2C(C#N)=C(N)SC(N)=C2C#N)cc1	13	-4	74*	2	15	82*
CC(=O)c1c(C)[nH]c(C(=O)CSc2ccc(F)cc2)c1C	5	-2	90*	0	4	84*
Cc1ccc(-c2noc(CCC(=O)Nc3ccc4c(c3)OCO4)n2)cc1	-2	-2	52*	1	-5	26*
CCc1c(-c2ccccc2Br)ncn1CCc1ccccc1OC	.	-9	.	.	.	.
Cc1cc(Nc2cccc(Cl)c2)nc(NCc2ccccc2)n1	36	1	82*	7	4	87*
C=CCc1cccc(/C=N/NC(=O)C(C)Nc2cccc(C)c2)c1O (centres undefined)	-1	-2	73*	6	18	61*
COc1ccc(NC(=O)COC(=O)CNS(=O)(=O)c2ccccc2)cc1OC	-2	-2	120*	-3	9	-3
Cc1c(NC(=O)Nc2ccccc2)c(=O)n(-c2ccccc2)n1C	-8	-2	1	-2	-4	.
FC(F)(F)c1cc(CCN2CCNC[C@@H]2Cc2ccccc2)cc(C(F)(F)F)c1	6	0	92*	2	-1	-22
CCn1c2ccccc2c2nn(C)c(=N)nc21	-11	1	-1	-1	-4	.
CCc1cc2c(nc1CC)CCCN2S(=O)(=O)c1ccc(C)cc1	.	-5	.	.	.	.
SMILES	ATG4B inh	SMARCA2 act	MPTP inh	MC4R barr agon	MC4R antag cAMP	Rh123 counter
C=CCN1CC(COCc2ccccc2)OCCS1(=O)=O (centres undefined)	.	2	.	.	.	.
CC(C)(C)c1ccc(C(=O)NC(=S)NCC2CCCO2)cc1 (centres undefined)	-4	2	0	0	2	.
COc1cccc(NC(=O)NC2CCCCN(Cc3ccccc3C)C2=O)c1 (centres undefined)	.	-3	.	.	.	.
COc1cccc(NC(=O)Nc2nc(SC)ns2)c1	9	3	69*	2	-6	81*
CCc1ccccc1NC(=O)C1C(c2ccccc2)C1(Cl)Cl (centres undefined)	10	-1	51*	0	0	76*
O=C(COC(=O)c1cc(S(=O)(=O)N2CCCC2)ccc1O)Nc1ccc(SC(F)F)cc1	-5	-4	92*	-3	12	96*
